Measured values reported in ChEMBL document CHEMBL1129310, “(Aminoalkyl)indole isothiocyanates as potential electrophilic affinity ligands for the brain cannabinoid receptor” (J Med Chem, 1996).
pIC50: −log10 of the molar value.

Biological target: T1, Cannabinoid receptor 1 (Rattus norvegicus, UniProt P20272)
Test: Binding affinity against brain Cannabinoid receptor 1 using [3H]CP-55940 as radioligand at 1.1 nM concentration

T1 sequence (P20272 whole entry): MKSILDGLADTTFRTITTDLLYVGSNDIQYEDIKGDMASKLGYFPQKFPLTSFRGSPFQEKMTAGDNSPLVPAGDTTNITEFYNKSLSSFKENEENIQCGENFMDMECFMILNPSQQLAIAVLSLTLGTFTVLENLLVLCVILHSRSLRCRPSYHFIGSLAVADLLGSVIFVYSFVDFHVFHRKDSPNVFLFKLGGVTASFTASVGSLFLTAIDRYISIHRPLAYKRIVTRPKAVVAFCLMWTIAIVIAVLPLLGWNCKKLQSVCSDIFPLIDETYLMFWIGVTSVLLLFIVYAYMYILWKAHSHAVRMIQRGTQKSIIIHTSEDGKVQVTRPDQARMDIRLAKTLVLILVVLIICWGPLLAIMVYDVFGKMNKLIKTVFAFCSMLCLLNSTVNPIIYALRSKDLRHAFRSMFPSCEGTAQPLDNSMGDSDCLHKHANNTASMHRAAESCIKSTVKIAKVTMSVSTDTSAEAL

SMILES	pIC50
Cc1c(C(=O)c2ccc(N=C=S)c3ccccc23)c2ccccc2n1CCN1CCOCC1	6.16

Biological target: T1, Cannabinoid receptor 1
Test: Binding affinity against brain cannabinoid receptor 1 using [3H]CP-55940 as radioligand at 0.25 nM concentration
How it was run: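 Rat brain P2 membranes (30 µg protein) were suspended in 20 mM potassium diethylmalonate pH 7.5 with 2.25 mM MgCl2 and 0.025% β-cyclodextrin, then incubated with [3H]CP-55940 for 1 h at 30 °C. Compounds came from DMSO stocks diluted through β-cyclodextrin. The reaction was stopped with BSA and glass-fibre filtration. Nonspecific binding was defined with 0.1 µM desacetyllevonantradol. Displacement curves were fitted by nonlinear regression, triplicate points.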

SMILES	pIC50
O=C(c1cccc2ccccc12)c1cn(CCN2CCOCC2)c2ccccc12	7.34
O=C(c1cccc2cc(N=C=S)ccc12)c1cn(CCN2CCOCC2)c2ccccc12	6.28
O=C(c1ccc(N=C=S)c2ccccc12)c1cn(CCN2CCOCC2)c2ccccc12	6.36
O=C(c1cc(N=C=S)cc2ccccc12)c1cn(CCN2CCOCC2)c2ccccc12	6.04
O=C(c1cccc2ccccc12)c1cn(CCN2CCOCC2)c2cc(N=C=S)ccc12	6.80
